Experiment [1] addresses T1, eIF4A (Homo sapiens, UniProt P60842). Description: malachite green eIF4A ATPase assay. The following applies: for inhibition of eIF4A ATPase activity (IC50): 8-point dose-response, 500 nM eIF4A, 250 µM ATP. The experiment is classed as biochemical.
Experiment [2] has as its target DDX39A (Homo sapiens, UniProt O00148). Description: ATPase dose-response against DDX39A. In kind it is biochemical. The following applies: 8-point dose-response.
Experiment [3] has as its system A549 lung cancer cells. Description: MTT cytotoxicity, A549. The experiment is classed as cell-based. The following applies: 8-point dose response. In short, it runs like this: (§1)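 Cells exposed to an 8-point dose-response of test compound; viability read by MTT. Percent survival plotted against compound concentration on semi-log axes, and LD50 taken from that curve.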

For experiment [4], the system named is MDA-MA-468 breast cancer cells. Description: MTT cytotoxicity, MDA-MA-468. The experiment is classed as cell-based. The following applies: MDA-MA-468, MTT, 8-point dose response. The essentials:
as §1

Experiment [5] deals with NCI-60 panel. The following applies: cited from earlier work.
The target of experiment [6] is T1, eIF4A. Description: fluorescence-dequenching eIF4A helicase assay. In kind it is biochemical. The following applies: 100 µM compound, relative to DMSO control, eIF4B and ATP. The essentials:
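RNA unwinding assay: a fluorescently labelled RNA strand is annealed to a template beside a black-hole quencher. Adding eIF4A, eIF4B and ATP releases the strand and dequenches the fluorophore. A large excess of blank template prevents reannealing. Test compounds used at 100 μM.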

For experiment [7] the following is noted: cited from earlier work.

The values that follow come from publication PMC5593424 (Bioorganic & medicinal chemistry letters, 2017).

Each structure is given as a SMILES string.

T1 sequence (P60842 whole entry): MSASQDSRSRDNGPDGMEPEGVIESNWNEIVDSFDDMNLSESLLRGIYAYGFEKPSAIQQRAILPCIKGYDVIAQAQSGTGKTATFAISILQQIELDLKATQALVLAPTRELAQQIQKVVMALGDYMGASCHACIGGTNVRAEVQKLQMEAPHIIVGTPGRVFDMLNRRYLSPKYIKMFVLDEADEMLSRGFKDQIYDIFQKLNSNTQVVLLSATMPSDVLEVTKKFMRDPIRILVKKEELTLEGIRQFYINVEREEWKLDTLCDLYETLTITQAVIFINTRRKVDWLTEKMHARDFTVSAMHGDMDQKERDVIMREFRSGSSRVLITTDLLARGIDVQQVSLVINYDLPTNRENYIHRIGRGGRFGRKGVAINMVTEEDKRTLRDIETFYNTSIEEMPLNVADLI
Chain of DDX39A (O00148 whole entry, species assumed): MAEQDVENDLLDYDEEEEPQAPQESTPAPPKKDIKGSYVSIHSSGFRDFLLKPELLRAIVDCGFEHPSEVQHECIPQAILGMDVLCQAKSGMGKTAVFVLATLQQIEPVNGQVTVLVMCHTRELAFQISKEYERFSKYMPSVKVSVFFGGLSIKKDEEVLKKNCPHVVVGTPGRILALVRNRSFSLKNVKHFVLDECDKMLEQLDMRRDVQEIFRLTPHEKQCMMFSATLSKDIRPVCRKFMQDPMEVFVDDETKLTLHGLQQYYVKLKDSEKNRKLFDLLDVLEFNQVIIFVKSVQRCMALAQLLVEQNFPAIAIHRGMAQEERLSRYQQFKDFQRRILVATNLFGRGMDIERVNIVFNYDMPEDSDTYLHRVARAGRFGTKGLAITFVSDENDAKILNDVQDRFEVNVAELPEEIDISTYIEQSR

As to `CC(C)=C[C@@H]1C[C@H](C)c2c(O)cc(C)c3c2C1=C(C)C(=O)C3=O` [Compound 1, elisabatin A], the “inhibition of eIF4A ATPase activity (IC50)” value in experiment [1] is on record as “single-digit”. Besides, in experiment [2], the “inhibition of DDX39A” value was “modest inhibition”. The figures for the LD50 in experiment [3] and in experiment [4] were 40.2 µM and 35.2 µM, respectively. The “activity against the NCI-60 panel” value in experiment [5] is given as “only modest activity”.
As usually defined, the Ki is the equilibrium dissociation constant of an inhibitor or competing ligand from its target. A low value points to a stronger hold on the target. In experiment [1], `C=C1CC[C@@](C)(c2cc(Br)c(C)cc2O)[C@H]1C` [Compound 2, allolaurinterol] had a Ki of 3.86 µM. For the same molecule, in experiment [1], the “inhibition of eIF4A ATPase activity (IC50)” value is on record as “single-digit”. Also, the “inhibition of eIF4A helicase activity” value in experiment [6] was “near complete inhibition”. Moreover, the LD50 in experiment [3] is 41.4 µM; in experiment [4], 31.7 µM. Also, the antibiotic activity entry in experiment [7] is listed as “antibiotic activity”.
Regarding `C[C@H]1C[C@@]2(O[C@H]3C[C@H]4[C@@H]5CC[C@H]6C[C@H](O)CC[C@]6(C)[C@H]5[C@@H](O)C[C@]4(C)[C@H]3[C@@]2(C)O)OC1(C)C` [Compound 3, hippuristanol, reference compound], in experiment [6], the “inhibition of eIF4A helicase activity” value was “near complete inhibition”.
